This note sets out measurements from ChEMBL document CHEMBL3861986, “Synthesis and Enantiomeric Separation of a Novel Spiroketal Derivative: A Potent Human Telomerase Inhibitor with High in Vitro Anticancer Activity” (J Med Chem, 2016).

Assay [1] is described as follows: Growth inhibition of human M14 cells at 250 nM after 24 hrs by cell titer 96 cell proliferation assay. In kind it is functional. The settings on record: M14, 24 h, read-out: GI. In outline:
(§1)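 M14 cells seeded at 8×10^4 cells/mL in 96-well plates and left to adhere overnight. They were treated with 62.5, 125 or 250 nM compound or with DMSO control for up to 72 h. Dye was added for 4 h, followed by solubilization/stop solution, and absorbance was read at 570 nm, zeroed on medium-only wells. Inhibition is given as % versus control. Triplicates in three experiments.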

A short description of assay [2]: Growth inhibition of human M14 cells at 250 nM after 48 hrs by cell titer 96 cell proliferation assay. It is filed as functional. The settings on record: M14, 48 h, read-out: GI. The procedure, abridged:
as §1

Assay [3] is described as follows: Growth inhibition of human M14 cells at 250 nM after 72 hrs by cell titer 96 cell proliferation assay. The settings on record: M14, 72 h, read-out: GI. It is filed as functional. In outline:
as §1

Assay [4] can be described thus: Growth inhibition of human M14 cells at 250 nM after 24 hrs by trypan blue dye exclusion assay. It is filed as functional. The following applies: M14, 24 h, read-out: GI. In outline: (§2)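 Cells seeded at 5×10^4 cells/mL and left to adhere overnight. They were then exposed to 7.8–250 nM compound or to DMSO vehicle, 3 wells per treatment, at 37°C in 5% CO2 for 24, 48 or 72 h. Trypsinized cells were counted by hemocytometer, and viability was scored by trypan blue exclusion. Read-out is viable cell number, mean ± SE of triplicate wells, from a representative experiment of at least three.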

Assay [5] can be described thus: Growth inhibition of human H125 cells at 250 nM after 24 hrs by trypan blue dye exclusion assay. The settings on record: NCI-H125, 24 h, read-out: GI. It is filed as functional. The procedure, abridged:
as §2

Assay [6] in a line: Growth inhibition of human HL60 cells at 250 nM after 24 hrs by trypan blue dye exclusion assay. The following applies: HL-60, 24 h, read-out: GI. In kind it is functional. The procedure, abridged: as §2
A short description of assay [7]: Growth inhibition of human HT-29 cells at 250 nM after 24 hrs by trypan blue dye exclusion assay. In kind it is functional. The settings on record: HT-29, 24 h, read-out: GI. The procedure, abridged: as §2
Assay [8] in a line: Growth inhibition of human MCF7 cells at 250 nM after 24 hrs by trypan blue dye exclusion assay. In kind it is functional. The following applies: MCF7, 24 h, read-out: GI. In outline:
as §2

Assay [9] in a line: Growth inhibition of human SH-SY5Y cells at 250 nM after 24 hrs by trypan blue dye exclusion assay. The settings on record: read-out: GI. In kind it is functional. In outline:
as §2

For assay [10], the system named is SH-SY5Y. Briefly: Induction of apoptosis in human SH-SY5Y cells assessed as increase in caspase 3/7 activation at 7.8 to 15.6 nM after 24 hrs by caspase-glo 3/7 luminescence assay. It is filed as functional, cell-based. The procedure, abridged: (§3)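 SH-SY5Y cells seeded at 5×10^4 cells/mL and left to adhere overnight, then exposed to 7.8–31.2 nM for 24 h. Caspase-Glo 3/7 reagent, in a volume equal to the medium, was added for 1 h at 37°C. Luminescence from the cleaved aminoluciferin substrate was read and expressed relative to untreated control set at 1.0. DMSO-treated cells served as negative control. Triplicate wells.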

The test system of assay [11] is SH-SY5Y. Briefly: Induction of apoptosis in human SH-SY5Y cells assessed as increase in caspase 3/7 activation at 31.2 nM after 24 hrs by caspase-glo 3/7 luminescence assay relative to control. It is filed as functional. The procedure, abridged:
as §3

Assay [12] has as its target T1, Telomerase reverse transcriptase (Homo sapiens, UniProt O14746). Briefly: Inhibition of telomerase activity in human MCF7 cells using biotin-labeled TeloTAGGG as primer at 31.2 nM preincubated for 48 hrs followed by primer addition measured after 30 mins by PCR-ELISA. In kind it is cell-based. The procedure, abridged:
(§4)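 Cells treated 48 h with 31.2–250 nM, then washed, lysed, and the supernatants stored at −80°C. Extracts were incubated 30 min with biotin-labeled primer for telomeric repeat extension. Products plus internal standard were PCR-amplified, hybridized to digoxigenin probes, captured on streptavidin plates, detected with peroxidase antibody, and read at 450 nm. Heat-inactivated extract (95°C, 10 min) served as negative control. Inhibition is % of untreated means; triplicate.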

The target of assay [13] is T1, Telomerase reverse transcriptase. Briefly: Inhibition of telomerase activity in human M14 cells using biotin-labeled TeloTAGGG as primer at 31.2 nM preincubated for 48 hrs followed by primer addition measured after 30 mins by PCR-ELISA. It is filed as cell-based. In outline:
as §4

Assay [14] shares this target. Briefly: Inhibition of telomerase activity in human H125 cells using biotin-labeled TeloTAGGG as primer at 31.2 nM preincubated for 48 hrs followed by primer addition measured after 30 mins by PCR-ELISA. It is filed as cell-based. The procedure, abridged:
as §4

Assay [15] has the same target. Briefly: Inhibition of telomerase activity in human HT-29 cells using biotin-labeled TeloTAGGG as primer at 31.2 nM preincubated for 48 hrs followed by primer addition measured after 30 mins by PCR-ELISA. It is filed as cell-based. In outline: as §4
Assay [16] shares this target. Briefly: Inhibition of telomerase activity in human MCF7 cells using biotin-labeled TeloTAGGG as primer at 62.5 nM preincubated for 48 hrs followed by primer addition measured after 30 mins by PCR-ELISA. In kind it is cell-based. The procedure, abridged:
as §4

For assay [17] the target is unchanged. Briefly: Inhibition of telomerase activity in human M14 cells using biotin-labeled TeloTAGGG as primer at 62.5 nM preincubated for 48 hrs followed by primer addition measured after 30 mins by PCR-ELISA. It is filed as cell-based. In outline:
as §4

The target is the same in assay [18]. Briefly: Inhibition of telomerase activity in human H125 cells using biotin-labeled TeloTAGGG as primer at 62.5 nM preincubated for 48 hrs followed by primer addition measured after 30 mins by PCR-ELISA. It is filed as cell-based. The procedure, abridged:
as §4

Assay [19] has the same target. Briefly: Inhibition of telomerase activity in human HT-29 cells using biotin-labeled TeloTAGGG as primer at 62.5 nM preincubated for 48 hrs followed by primer addition measured after 30 mins by PCR-ELISA. It is filed as cell-based. In outline: as §4
Assay [20] shares this target. Briefly: Inhibition of telomerase activity in human MCF7 cells using biotin-labeled TeloTAGGG as primer at 125 nM preincubated for 48 hrs followed by primer addition measured after 30 mins by PCR-ELISA. In kind it is cell-based. The procedure, abridged: as §4
Assay [21] shares this target. Briefly: Inhibition of telomerase activity in human M14 cells using biotin-labeled TeloTAGGG as primer at 125 nM preincubated for 48 hrs followed by primer addition measured after 30 mins by PCR-ELISA. It is filed as cell-based. In outline:
as §4

The target is the same in assay [22]. Briefly: Inhibition of telomerase activity in human H125 cells using biotin-labeled TeloTAGGG as primer at 125 nM preincubated for 48 hrs followed by primer addition measured after 30 mins by PCR-ELISA. In kind it is cell-based. The procedure, abridged:
as §4

Assay [23] has the same target. Briefly: Inhibition of telomerase activity in human HT-29 cells using biotin-labeled TeloTAGGG as primer at 125 nM preincubated for 48 hrs followed by primer addition measured after 30 mins by PCR-ELISA. It is filed as cell-based. The procedure, abridged: as §4
The target is the same in assay [24]. Briefly: Inhibition of telomerase activity in human MCF7 cells using biotin-labeled TeloTAGGG as primer at 250 nM preincubated for 48 hrs followed by primer addition measured after 30 mins by PCR-ELISA. It is filed as cell-based. In outline:
as §4

The target is the same in assay [25]. Briefly: Inhibition of telomerase activity in human M14 cells using biotin-labeled TeloTAGGG as primer at 250 nM preincubated for 48 hrs followed by primer addition measured after 30 mins by PCR-ELISA. It is filed as cell-based. The procedure, abridged: as §4
For assay [26] the target is unchanged. Briefly: Inhibition of telomerase activity in human H125 cells using biotin-labeled TeloTAGGG as primer at 250 nM preincubated for 48 hrs followed by primer addition measured after 30 mins by PCR-ELISA. It is filed as cell-based. The procedure, abridged:
as §4

The target is the same in assay [27]. Briefly: Inhibition of telomerase activity in human HT-29 cells using biotin-labeled TeloTAGGG as primer at 250 nM preincubated for 48 hrs followed by primer addition measured after 30 mins by PCR-ELISA. In kind it is cell-based. In outline:
as §4

The target is the same in assay [28]. Briefly: Inhibition of telomerase activity in human MCF7 cells using biotin-labeled TeloTAGGG as primer preincubated for 48 hrs followed by primer addition measured after 30 mins by PCR-ELISA. In kind it is cell-based. The procedure, abridged: as §4
For assay [29] the target is unchanged. Briefly: Inhibition of telomerase activity in human M14 cells using biotin-labeled TeloTAGGG as primer preincubated for 48 hrs followed by primer addition measured after 30 mins by PCR-ELISA. It is filed as cell-based. In outline:
as §4

Assay [30] shares this target. Briefly: Inhibition of telomerase activity in human H125 cells using biotin-labeled TeloTAGGG as primer preincubated for 48 hrs followed by primer addition measured after 30 mins by PCR-ELISA. It is filed as cell-based. In outline: as §4
The target is the same in assay [31]. Briefly: Inhibition of telomerase activity in human HT-29 cells using biotin-labeled TeloTAGGG as primer preincubated for 48 hrs followed by primer addition measured after 30 mins by PCR-ELISA. It is filed as cell-based. In outline: as §4

pIC50: −log10 of the molar value. Activity calls are given as the source filed them. No cut-off for these calls is given here.

T1 sequence (O14746 whole entry): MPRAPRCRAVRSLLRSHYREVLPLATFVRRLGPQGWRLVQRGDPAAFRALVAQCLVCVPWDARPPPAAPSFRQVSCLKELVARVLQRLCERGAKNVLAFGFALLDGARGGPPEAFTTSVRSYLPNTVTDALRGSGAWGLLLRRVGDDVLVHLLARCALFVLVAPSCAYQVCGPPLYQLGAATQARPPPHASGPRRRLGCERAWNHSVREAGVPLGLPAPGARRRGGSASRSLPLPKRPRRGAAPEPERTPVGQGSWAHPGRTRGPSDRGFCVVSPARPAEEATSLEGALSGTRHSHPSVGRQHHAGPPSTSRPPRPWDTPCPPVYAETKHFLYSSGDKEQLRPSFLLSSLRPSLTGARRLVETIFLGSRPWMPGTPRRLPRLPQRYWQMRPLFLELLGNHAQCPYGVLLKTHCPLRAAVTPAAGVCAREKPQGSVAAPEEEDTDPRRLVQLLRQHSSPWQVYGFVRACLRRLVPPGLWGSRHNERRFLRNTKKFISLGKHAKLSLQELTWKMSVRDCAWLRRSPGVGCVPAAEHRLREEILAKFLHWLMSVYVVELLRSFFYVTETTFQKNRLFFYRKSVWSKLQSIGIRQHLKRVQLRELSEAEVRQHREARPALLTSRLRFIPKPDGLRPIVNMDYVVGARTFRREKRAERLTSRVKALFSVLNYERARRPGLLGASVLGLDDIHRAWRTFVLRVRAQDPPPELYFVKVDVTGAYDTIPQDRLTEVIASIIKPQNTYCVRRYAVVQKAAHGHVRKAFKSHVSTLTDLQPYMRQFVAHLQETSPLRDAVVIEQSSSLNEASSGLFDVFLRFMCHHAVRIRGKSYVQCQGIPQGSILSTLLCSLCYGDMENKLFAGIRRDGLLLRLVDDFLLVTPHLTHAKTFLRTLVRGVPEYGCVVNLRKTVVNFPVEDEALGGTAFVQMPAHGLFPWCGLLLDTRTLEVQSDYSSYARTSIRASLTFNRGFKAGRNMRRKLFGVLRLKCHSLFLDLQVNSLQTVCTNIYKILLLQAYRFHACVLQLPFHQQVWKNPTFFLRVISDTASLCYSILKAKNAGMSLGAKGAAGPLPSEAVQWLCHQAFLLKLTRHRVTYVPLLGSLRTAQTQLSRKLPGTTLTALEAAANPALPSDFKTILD

With `C[C@@H]1CCC[C@@]2(O[C@H](O)C=CC2=O)O1`, the values for the inhibition of growth at 0.25 µM in [1], in assay [2] and in [3] were 36.7%, 58.1% and 63.7%, respectively.

For the compound `C[C@H]1CCC[C@]2(O[C@@H](O)C=CC2=O)O1`, the inhibition of growth at 0.25 µM in [1] was 40.4%; in [2], 64.4%; in assay [3] it was 66.6%.

As for `CC1CCCC2(OC(O)C=CC2=O)O1` (mixture of isomers), the inhibition of growth at 0.25 µM in [4], in [5], in assay [6], in assay [7], in [8] and in assay [9] was greater than 90% in each case. For the same compound, the inhibition of growth at 0.25 µM in assay [1] amounted to 36.8%; in assay [2], 56.1%; in [3] it was 61.4%. The outcome in the assay on SH-SY5Y [10] was Active. In the assay on SH-SY5Y [11], the “fold change (FC)” value came out at 8.2. In addition, the inhibition in [12] is 0%; in [13], 62%; in [14], 13.6%; in [15] it was 24%; in assay [16], 37.5%; in assay [17], 63%. In addition, the inhibition in assay [18] worked out at 48.7%; in [19] it was 53.5%; in [20], 67.9%; in assay [21], 74%; in assay [22] it was 67.6%; in assay [23], 69%. Further, the inhibition in assay [24] is 78.6%; in [25], 82.6%; in [26], 75.7%; in assay [27], 73.4%; in [28] it was “Dose-dependent effect”; in assay [29], “Dose-dependent effect”. The inhibition result in assay [30] and in assay [31] was “Dose-dependent effect” throughout. Besides, the pIC50 in assay [28], in assay [29], in assay [30] and in [31] was 7.07 to 7.90 each time.
